Values after ≈ are worked out from the molar mass of the structure shown.
Experiments:
Saturated solubility = type: physicochemical; settings: ultrapure water
Outline: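 Excess test material added to 5 mL ultrapure water, shaken 24 h at 37°C. Undissolved drug removed by centrifugation (12,000 rpm, 30 min) and 0.22 μm filtration. Filtrate concentration measured by HPLC. n=3, mean ± SD.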

In vitro dissolution = type: physicochemical; settings: 37°C
Caco-2 cells [1] = assay: Cellular uptake in Caco-2 cell monolayer; type: in vitro ADME; settings: Caco-2, 30 μM luteolin, 37°C, 4 h
Caco-2 cells [2] = assay: Cellular uptake mechanisms with endocytosis inhibitors; type: in vitro ADME
Outline: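 Caco-2 cells seeded at 2.5×10^4 per well, cultured 14 days. Then rinsed and given test compound at 30 μM luteolin, 4 h at 37°C. Washed, lysed by ultrasonication, luteolin by HPLC normalised to BCA protein. Compared with uninhibited control.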

Caco-2 cells [3] = assay: Cytotoxicity study on Caco-2 cells; type: cell-based; settings: under the experimental conditions (Figure S4)
HUA model mice = assay: Anti-hyperuricemia study in HUA mice model; type: in vivo, ICR mice; settings: oral 30 mg/kg luteolin for 2 weeks, compared with HUA group
Outline: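 Male ICR mice, n=8 per group. Hyperuricemia induced by daily intraperitoneal potassium oxonate 300 mg/kg plus hypoxanthine 300 mg/kg in normal saline for seven consecutive days. Test compound given by gavage in normal saline at 30 mg/kg luteolin-equivalent for 2 weeks, including 1-week pretreatment. Vehicle and febuxostat 10 mg/kg (oral, one week) controls. Serum uric acid measured by commercial kit at end; one-way ANOVA.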

O=c1cc(-c2ccc(O)c(O)c2)oc2cc(O)cc(O)c12 [LUT, Luteolin]
solubility at 24 h (Saturated solubility): 0.94 ± 0.07 µg/mL (≈ 3.28 µM)
drug dissolved (cumulative dissolution) (In vitro dissolution; SGF pH 1.2 with 0.5% Tween 80, within 3 min): 25.78%
drug dissolved (cumulative dissolution) (In vitro dissolution; SIF pH 6.8 with 0.5% Tween 80, within 3 min): 48.47%
cellular uptake (Caco-2 cells [1]): 25.89 ± 4.94 μg luteolin/mg cellular protein
effect of chlorpromazine, indomethacin, or colchicine on cellular uptake (Caco-2 cells [2]; Caco-2 pretreated with inhibitor 1 h): no significant change
effect of sodium azide on cellular uptake (Caco-2 cells [2]; Caco-2 pretreated with sodium azide 650 μg/mL 1 h): significantly reduced
viability of Caco-2 cells (Caco-2 cells [3]): did not affect the viability
serum UA level reduction (HUA model mice): 51.67%

Reference: paper PMC11162967 (International Journal of Nanomedicine, 2024)
